In one test the test system is Hepatitis C virus. Nature of the test: Antiviral activity against HCV replication. The format is functional, organism-based, Hepacivirus hominis.
For another test, the system named is Huh-7. Put plainly: Cytotoxicity against Huh7 cells by MTS assay. Type of test: functional. The settings on record: Homo sapiens. The method, boiled down: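 Cells exposed to compound for 96 h; viability read by MTS tetrazolium reduction (non-radioactive cell proliferation kit); CC50 taken as the 50% cytotoxic concentration.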
(Tetrazolium assays rely on reduction of a dye to a coloured formazan, in cell work by metabolically active cells.)

Experimental findings from ChEMBL document CHEMBL1139016, “Synthesis and antiviral activity of 2'-deoxy-2'-fluoro-2'-C-methyl purine nucleosides as inhibitors of hepatitis C virus RNA replication” (Bioorg Med Chem Lett, 2006) are described below.

One may read the EC90 as the concentration at which the effect reaches the 90% level. What is called CC50 is the concentration giving 50% cytotoxicity. Low readings indicate greater toxicity to the cells, high ones lower toxicity to the cells.

In the case of `C[C@@]1(F)[C@H](O)[C@@H](CO)O[C@H]1n1cnc2c(Cl)nc(N)nc21`, the 90% effect level in the test on Hepatitis C virus (EC90) was put at 62.4 µM. Further, the CC50 in the test on Huh-7 was above 100 µM.
As to `C[C@@]1(F)[C@H](O)[C@@H](CO)O[C@H]1n1cnc2c(O)nc(N)nc21`, in the test with Hepatitis C virus, it took 56 µM to reach the 90% level (EC90). In addition, the CC50 with Huh-7 is above 100 µM.
In the test on Hepatitis C virus, `C[C@@]1(F)[C@H](O)[C@@H](CO)O[C@H]1n1cnc2c(N)ncnc21` displayed an EC90 above 100 µM. Moreover, the CC50 in the test with Huh-7 is above 100 µM.
`C[C@@]1(F)[C@H](O)[C@@H](CO)O[C@H]1n1cnc2c(Cl)ncnc21`: the 90% effect level in the test with Hepatitis C virus (EC90) was put at 88.2 µM. The molecule also showed a half-maximal cytotoxic concentration (CC50) in the test on Huh-7 of 27.1 µM.
With `C[C@@]1(O)[C@H](O)[C@@H](CO)O[C@H]1n1cnc2c(N)ncnc21`, the EC90 in the test with Hepatitis C virus was determined as 1.4 µM. The cytotoxic concentration (CC50) with Huh-7 turned out to be 15 µM.
The matching figures for `C[C@@]1(O)[C@H](O)[C@@H](CO)O[C@H]1n1cnc2c(=O)[nH]c(N)nc21` [2'-B-METHYL-GUANOSINE]: 10.8 µM and above 100 µM.
